Data: ChEMBL document CHEMBL3868612, “Discovery of a potent and selective ROMK inhibitor with improved pharmacokinetic properties based on an octahydropyrazino[2,1-c][1,4]oxazine scaffold” (Bioorg Med Chem Lett, 2016)

Experiments:
[1] = target: T1, Voltage-gated inwardly rectifying potassium channel KCNH2 (Homo sapiens, UniProt Q12809); test: Inhibition of human ERG by electrophysiology method
[2] = target: T2, ATP-sensitive inward rectifier potassium channel 1 (Homo sapiens, UniProt P48048); test: Inhibition of human ROMK expressed in CHO cells after 6 mins at -70 mV holding potential by electrophysiology method; type: cell-based
T2 sequence (P48048 whole entry): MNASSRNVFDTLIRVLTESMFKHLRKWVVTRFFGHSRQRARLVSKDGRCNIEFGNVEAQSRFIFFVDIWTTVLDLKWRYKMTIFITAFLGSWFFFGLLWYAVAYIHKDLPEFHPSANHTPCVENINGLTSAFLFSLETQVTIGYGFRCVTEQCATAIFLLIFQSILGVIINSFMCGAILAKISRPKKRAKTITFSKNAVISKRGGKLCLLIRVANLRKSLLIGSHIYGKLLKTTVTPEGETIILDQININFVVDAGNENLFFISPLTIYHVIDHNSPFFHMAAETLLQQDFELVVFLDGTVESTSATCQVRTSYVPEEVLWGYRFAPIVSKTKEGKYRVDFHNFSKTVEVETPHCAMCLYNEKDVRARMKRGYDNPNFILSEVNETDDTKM

[3] = Oral bioavailability in Sprague-Dawley rat at 1 mg/kg; type: ADME, organism-based; conditions: in vivo
[4] = Dose normalized AUC in Sprague-Dawley rat at 1 mg/kg, po; type: ADME, organism-based; conditions: in vivo
[5] = Half life in Sprague-Dawley rat at 0.5 mg/kg, iv or 1 mg/kg, po; type: ADME, organism-based; conditions: in vivo
CHO = test: Selectivity ratio of IC50 for displacement of 35S-MK499 from human ERG to IC50 for human ROMK expressed in CHO cells; type: cell-based
[6] = target: T1, Voltage-gated inwardly rectifying potassium channel KCNH2; test: Displacement of 35S-MK499 from human ERG expressed in HEK293 cell membranes
Summary of the method: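 Membranes were prepared from HEK-293 cells stably expressing hERG. Binding was measured as displacement of 35S-MK499.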

[7] = Half life in po dosed human; type: ADME, organism-based; conditions: in vivo
[8] = Half life in Sprague-Dawley rat at 1 mg/kg, iv or 2 mg/kg, po; type: ADME, organism-based; conditions: in vivo
[9] = Oral bioavailability in Sprague-Dawley rat at 2 mg/kg; type: ADME, organism-based; conditions: in vivo
[10] = Dose normalized AUC in Sprague-Dawley rat at 2 mg/kg, po; type: ADME, organism-based; conditions: in vivo

T1 sequence (Q12809 whole entry): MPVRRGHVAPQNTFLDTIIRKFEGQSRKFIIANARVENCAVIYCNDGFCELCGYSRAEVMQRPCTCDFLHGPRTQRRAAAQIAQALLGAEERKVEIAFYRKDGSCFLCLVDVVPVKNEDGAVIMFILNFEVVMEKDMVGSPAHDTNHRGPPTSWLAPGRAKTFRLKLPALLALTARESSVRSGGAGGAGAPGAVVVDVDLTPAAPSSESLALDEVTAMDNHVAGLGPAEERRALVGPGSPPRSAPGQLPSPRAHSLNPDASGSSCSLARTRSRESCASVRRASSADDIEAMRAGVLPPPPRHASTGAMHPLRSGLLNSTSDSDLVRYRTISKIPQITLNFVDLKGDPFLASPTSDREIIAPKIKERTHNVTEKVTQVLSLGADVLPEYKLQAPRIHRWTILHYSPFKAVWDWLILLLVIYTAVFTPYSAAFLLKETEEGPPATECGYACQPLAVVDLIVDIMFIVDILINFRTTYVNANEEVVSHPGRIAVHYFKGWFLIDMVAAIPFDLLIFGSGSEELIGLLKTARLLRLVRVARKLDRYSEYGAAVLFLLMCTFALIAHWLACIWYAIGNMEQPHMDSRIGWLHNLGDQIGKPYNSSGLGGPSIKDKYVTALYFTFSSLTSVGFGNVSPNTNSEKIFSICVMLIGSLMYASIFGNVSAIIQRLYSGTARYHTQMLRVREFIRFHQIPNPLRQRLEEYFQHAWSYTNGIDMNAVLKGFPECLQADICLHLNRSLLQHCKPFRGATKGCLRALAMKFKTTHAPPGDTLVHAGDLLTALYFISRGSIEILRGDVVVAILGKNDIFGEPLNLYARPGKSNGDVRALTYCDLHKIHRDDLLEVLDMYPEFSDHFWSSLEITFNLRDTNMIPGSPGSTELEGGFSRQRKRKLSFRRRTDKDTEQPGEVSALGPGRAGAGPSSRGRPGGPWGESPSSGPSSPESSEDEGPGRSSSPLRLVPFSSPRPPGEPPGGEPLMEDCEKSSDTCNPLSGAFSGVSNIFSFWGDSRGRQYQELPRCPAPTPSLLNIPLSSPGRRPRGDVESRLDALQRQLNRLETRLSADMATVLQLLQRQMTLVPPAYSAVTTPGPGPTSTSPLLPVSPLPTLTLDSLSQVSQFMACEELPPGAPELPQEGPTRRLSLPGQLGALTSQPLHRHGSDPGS

SMILES	IC50 [1]	IC50 [2]	bioavailability [3]	AUC/dose [4]	half-life [5]	also measured
Cc1c([C@@H]2CN3CCN(C(=O)Cc4ccc(-n5cnnn5)nc4)C[C@H]3CO2)ccc2nonc12	> 10000 nM	72 nM	–	–	–	–
Cc1c([C@H]2CN3CCN(C(=O)Cc4ccc(-n5cnnn5)nc4)C[C@H]3CO2)ccc(F)c1C#N	12500 nM	41 nM	69%	1.8 µM·kg·h/mg	87.6 min	–
Cc1c([C@H]2CN3CCN(C(=O)Cc4ccc(-n5cnnn5)nc4)C[C@@H]3CN2)ccc2c1COC2=O	–	140 nM	–	–	–	Ratio IC50 (CHO): 157; IC50 [6]: 22000 nM
O=C1OCCc2cc([C@@H]3CN4CCN(C(=O)Cc5cnc(-n6cnnn6)nc5)C[C@H]4CO3)ccc21	> 90000 nM	260 nM	12%	0.18 µM·kg·h/mg	29.4 min	–
Cc1c([C@@H]2CN3CCN(C(=O)Cc4cnc(-n5cnnn5)cn4)C[C@H]3CO2)ccc(F)c1C#N	10000 nM	33 nM	100%	4.64 µM·kg·h/mg	84 min	–
Cc1c([C@H]2CN3CCN(C(=O)Cc4ccc(-n5cnnn5)nn4)C[C@H]3CO2)ccc(F)c1C#N	–	86 nM	–	–	–	–
O=C1OCCc2cc([C@H]3CN4CCN(C(=O)Cc5ccc(-n6cnnn6)nc5)C[C@H]4CO3)ccc21	–	205 nM	–	–	–	–
O=C1OCCc2cc([C@H]3CN4CCN(C(=O)Cc5ccc(-n6cnnn6)nc5)C[C@@H]4CO3)ccc21	–	165 nM	98%	2.25 µM·kg·h/mg	45 min	–
Cc1c([C@H]2CN3CCN(C(=O)Cc4ccc(-n5cnnn5)nc4)C[C@@H]3CO2)ccc2c1COC2=O	–	105 nM	–	–	–	Ratio IC50 (CHO): 508; IC50 [6]: 53400 nM
Cc1c([C@@H]2CN3CCN(C(=O)Cc4ccc(-n5cnnn5)nc4)C[C@H]3CO2)ccc(F)c1C#N	10000 nM	36 nM	57%	1 µM·kg·h/mg	63 min	–
Cc1c([C@H]2CN3CCN(C(=O)Cc4cnc(-n5cnnn5)cn4)C[C@H]3CO2)ccc(F)c1C#N	12300 nM	107 nM	–	–	–	–
O=C(Cc1ccc(-n2cnnn2)nc1)N1CCN2C[C@@H](c3ccc4nonc4c3)OC[C@@H]2C1	–	45 nM	–	–	–	–
Cc1c(C#N)cccc1[C@@H]1CN2CCN(C(=O)Cc3ccc(-n4cnnn4)nc3)C[C@@H]2CO1	14800 nM	27 nM	67%	2 µM·kg·h/mg	98.4 min	–
Cc1c([C@H]2CN3CCN(C(=O)Cc4ccc(-n5cnnn5)nc4)C[C@H]3CO2)ccc2nonc12	10000 nM	83 nM	100%	1.8 µM·kg·h/mg	58.2 min	–
Cc1c([C@@H]2CN3CCN(C(=O)Cc4ccc(-n5cnnn5)nc4)C[C@@H]3CO2)ccc2c1COC2=O	74900 nM	86 nM	100%	2.02 µM·kg·h/mg	48 min	Ratio IC50 (CHO): 690; IC50 [6]: 59400 nM
Cc1cccc(Nc2ccncc2S(=O)(=O)NC(=O)NC(C)C)c1 [TORSEMIDE]	–	–	–	–	–	half-life [7]: 180 min
Cc1c([C@H]2CN3CCN(C(=O)Cc4ccc(-n5cnnn5)nc4)C[C@H]3CO2)ccc2c1COC2=O	56500 nM	88 nM	46%	0.32 µM·kg·h/mg	40.2 min	Ratio IC50 (CHO): 305; IC50 [6]: 26800 nM
Cc1c(C#N)cccc1[C@H]1CN2CCN(C(=O)Cc3ccc(-n4cnnn4)nc3)C[C@H]2CO1	17600 nM	112 nM	–	–	–	–
O=C1OCCc2cc([C@@H]3CN4CCN(C(=O)Cc5ccc(-n6cnnn6)nc5)C[C@H]4CO3)ccc21	–	57 nM	65%	1.4 µM·kg·h/mg	51 min	–
Cc1c([C@@H]2CN3CCN(C(=O)Cc4ccc(-n5cnnn5)nc4)C[C@H]3CO2)ccc2c1COC2=O	19700 nM	65 nM	82%	2.05 µM·kg·h/mg	60 min	Ratio IC50 (CHO): 325; IC50 [6]: 21100 nM
O=C1OCCc2cc([C@@H]3CN4CCN(C(=O)Cc5ccc(-n6cnnn6)cc5)C[C@H]4CO3)ccc21	> 30000 nM	–	–	–	–	–
Cc1c([C@@H]2CN3CCN(C(=O)Cc4ccc(-n5cnnn5)nc4)C[C@@H]3CO2)ccc(F)c1C#N	> 10000 nM	60 nM	–	–	–	–
Cc1c([C@@H]2CN3CCN(C(=O)Cc4cnc(-n5cnnn5)nc4)C[C@H]3CO2)ccc(F)c1C#N	–	18 nM	–	–	–	–
Cc1c(C#N)cccc1[C@@H]1CN2CCN(C(=O)Cc3ccc(-n4cnnn4)nc3)C[C@H]2CO1	–	50 nM	–	–	–	–
Cc1c([C@H]2CN3CCN(C(=O)Cc4ccc(-n5cnnn5)cn4)C[C@H]3CO2)ccc(F)c1C#N	19900 nM	70 nM	68%	–	57.6 min	–
Cc1c([C@@H]2CN3CCN(C(=O)Cc4ccc(-n5cnnn5)nc4)C[C@H]3CS2)ccc2c1COC2=O	–	100 nM	–	–	–	Ratio IC50 (CHO): 89; IC50 [6]: 8900 nM
O=C(Cc1ccc(-n2cnnn2)nc1)N1CCN2C[C@H](c3ccc4nonc4c3)OC[C@@H]2C1	–	104 nM	–	–	–	–
Cc1c([C@H]2CN3CCN(C(=O)Cc4cnc(-n5cnnn5)nc4)C[C@H]3CO2)ccc(F)c1C#N	–	39 nM	–	–	–	half-life [8]: 81.6 min; bioavailability [9]: 54%; AUC/dose [10]: 1.01 µM·kg·h/mg
